ChEMBL document CHEMBL1629571, “High prevalence of plasmid-mediated quinolone resistance determinants qnr, aac(6')-Ib-cr, and qepA among ceftiofur-resistant Enterobacteriaceae isolates from companion and food-producing animals” (2009)
≈ marks a conversion by molar mass, not a printed value.

Experiments:
[1] = test system: Klebsiella pneumoniae; assay: Antimicrobial activity against Klebsiella pneumoniae D10 expressing aac(6')-Ib-cr, qnrB4, CTX-M-1G and DHA-1 genes by agar dilution method; format: functional
[2] = test system: Citrobacter freundii; assay: Antimicrobial activity against Citrobacter freundii D26 expressing qnrB6 and CTX-M-9G genes by agar dilution method; format: functional
Outline: (§1)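 Agar dilution MICs per CLSI guidelines, with E. coli ATCC 25922 as the quality-control strain. Isolates were ceftiofur-resistant (MIC ≥ 8 μg/ml) Enterobacteriaceae from diseased companion or food-producing animals in Guangdong, China. They were identified biochemically and with Biolog Microlog, and PMQR and β-lactamase genes were typed by PCR and sequencing.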

[3] = test system: Escherichia coli; assay: Antimicrobial activity against Escherichia coli Du19 expressing qnrB6 and CTX-M-9G genes by agar dilution method; format: functional; outline: as §1
[4] = test system: Escherichia coli; assay: Antimicrobial activity against Escherichia coli PA11 expressing aac(6')-Ib-cr, qnrS1 and qepA genes by agar dilution method; format: functional; outline: as §1
[5] = test system: Escherichia coli; assay: Antimicrobial activity against Escherichia coli J53 by agar dilution method; format: functional
[6] = test system: Escherichia coli; assay: Antimicrobial activity against Escherichia coli J53 transformed with pHND1 carrying DHA-1 gene by agar dilution method; format: functional
Outline: (§2)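 Transconjugants came from liquid mating of qnr-positive donors into E. coli J53Azi^r. They were selected on tryptic soy agar with sodium azide (100 μg/ml) plus sulfamethoxazole (300 μg/ml) or ampicillin (100 μg/ml). MICs were determined by CLSI agar dilution, with E. coli ATCC 25922 as the quality control strain.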

[7] = test system: Escherichia coli; assay: Antimicrobial activity against Escherichia coli J53 transformed with pHND2 carrying qnrB6 and CTX-M-9G genes by agar dilution method
[8] = test system: Escherichia coli; assay: Antimicrobial activity against Escherichia coli J53 transformed with pHND3 carrying qnrB6 gene by agar dilution method; format: functional; outline: as §2
[9] = test system: Escherichia coli; assay: Antimicrobial activity against Escherichia coli J53 transformed with pHNDU1 carrying qnrB6 gene by agar dilution method; format: functional; outline: as §2
[10] = test system: Escherichia coli; assay: Antimicrobial activity against Escherichia coli J53 transformed with pHNPA1 carrying qnrB6 gene by agar dilution method
[11] = test system: Klebsiella pneumoniae; assay: Antimicrobial activity against Klebsiella pneumoniae D24 expressing qnrB6 and CTX-M-9G genes by agar dilution method
[12] = test system: Klebsiella pneumoniae; assay: Antimicrobial activity against Klebsiella pneumoniae C1 expressing aac(6')-Ib-cr gene by agar dilution method
[13] = test system: Klebsiella pneumoniae; assay: Antimicrobial activity against Klebsiella pneumoniae C7 expressing aac(6')-Ib-cr gene by agar dilution method
[14] = test system: Escherichia coli; assay: Antimicrobial activity against Escherichia coli D71 expressing qepA, CTX-M-1G and CTX-M-9G genes by agar dilution method
[15] = test system: Escherichia coli; assay: Antimicrobial activity against Escherichia coli P498 expressing qnrS1 gene by agar dilution method
[16] = test system: Escherichia coli; assay: Antimicrobial activity against Escherichia coli Chi197 expressing aac(6')-Ib-cr and CTX-M-9G genes by agar dilution method
[17] = test system: Escherichia coli; assay: Antimicrobial activity against Escherichia coli PA09 expressing aac(6')-Ib-cr gene by agar dilution method
[18] = test system: Escherichia coli; assay: Antimicrobial activity against Escherichia coli PA14 expressing aac(6')-Ib-cr and qepA genes by agar dilution method
[19] = test system: Klebsiella pneumoniae; assay: Antimicrobial activity against Klebsiella pneumoniae D24 expressing aac(6')-Ib-cr and CTX-M-9G genes by Etest
[20] = test system: Citrobacter freundii; assay: Antimicrobial activity against Citrobacter freundii D26 expressing qnrB6 and CTX-M-9G genes by Etest; format: functional
[21] = test system: Escherichia coli; assay: Antimicrobial activity against Escherichia coli PA11 expressing aac(6')-Ib-cr, qnrS1 and qepA genes by Etest; format: functional
[22] = test system: Klebsiella pneumoniae; assay: Antimicrobial activity against Klebsiella pneumoniae D10 expressing aac(6')-Ib-cr, qnrB4, CTX-M-1G and DHA-1 genes by Etest; format: functional
[23] = test system: Escherichia coli; assay: Antimicrobial activity against Escherichia coli J53 transformed with pHND1 carrying DHA-1 gene by Etest; format: functional
[24] = test system: Escherichia coli; assay: Antimicrobial activity against Escherichia coli J53 transformed with pHND2 carrying qnrB6 and CTX-M-9G genes by Etest; format: functional
[25] = test system: Escherichia coli; assay: Antimicrobial activity against Escherichia coli Du19 expressing qnrB6 and CTX-M-9G genes by Etest; format: functional
[26] = test system: Escherichia coli; assay: Antimicrobial activity against Escherichia coli J53 transformed with pHNDU1 carrying qnrB6 gene by Etest; format: functional

| Compound | MIC [1] | MIC [2] | MIC [3] | MIC [4] | MIC [5] | MIC [6] | MIC [7] | MIC [8] | MIC [9] | MIC [10] | MIC [11] | other results |
| --- | --- | --- | --- | --- | --- | --- | --- | --- | --- | --- | --- | --- |
| CO/N=C(\C(=O)N[C@@H]1C(=O)N2C(C(=O)O)=C(COC(C)=O)CS[C@H]12)c1csc(N)n1 [CEFOTAXIME] | 128 µg/mL (≈ 281 µM) | 64 µg/mL (≈ 141 µM) | 128 µg/mL (≈ 281 µM) | 16 µg/mL (≈ 35.1 µM) | 0.06 µg/mL (≈ 0.132 µM) | 0.125 µg/mL (≈ 0.274 µM) | 32 µg/mL (≈ 70.3 µM) | 0.06 µg/mL (≈ 0.132 µM) | 1 µg/mL (≈ 2.2 µM) | 0.5 µg/mL (≈ 1.1 µM) | 64 µg/mL (≈ 141 µM) | – |
| CO/N=C(\C(=O)N[C@@H]1C(=O)N2C(C(=O)O)=C(CSC(=O)c3ccco3)CS[C@H]12)c1csc(N)n1 [CEFTIOFUR] | 128 µg/mL (≈ 244 µM) | 128 µg/mL (≈ 244 µM) | 128 µg/mL (≈ 244 µM) | > 128 µg/mL | 0.25 µg/mL (≈ 0.477 µM) | 0.5 µg/mL (≈ 0.955 µM) | 64 µg/mL (≈ 122 µM) | 0.25 µg/mL (≈ 0.477 µM) | 0.25 µg/mL (≈ 0.477 µM) | 0.5 µg/mL (≈ 0.955 µM) | > 128 µg/mL | – |
| O=C(N[C@H](CO)[C@H](O)c1ccc([N+](=O)[O-])cc1)C(Cl)Cl [CHLORAMPHENICOL] | > 128 µg/mL | 64 µg/mL (≈ 198 µM) | > 128 µg/mL | > 256 µg/mL | 8 µg/mL (≈ 24.8 µM) | > 128 µg/mL | > 128 µg/mL | 8 µg/mL (≈ 24.8 µM) | > 128 µg/mL | – | > 128 µg/mL | – |
| GENTAMICIN | > 128 µg/mL | > 128 µg/mL | > 128 µg/mL | > 256 µg/mL | 0.125 µg/mL | > 128 µg/mL | – | 16 µg/mL | > 128 µg/mL | – | – | – |
| O=C(O)c1cn(C2CC2)c2cc(N3CCNCC3)c(F)cc2c1=O [CIPROFLOXACIN] | – | 4 µg/mL (≈ 12.1 µM) | 64 µg/mL (≈ 193 µM) | > 128 µg/mL | – | – | – | – | – | – | 2 µg/mL (≈ 6.04 µM) | MIC [12]: 8 µg/mL (≈ 24.1 µM); MIC [13]: 8 µg/mL (≈ 24.1 µM); MIC [14]: 64 µg/mL (≈ 193 µM); MIC [15]: 64 µg/mL (≈ 193 µM); MIC [16]: 64 µg/mL (≈ 193 µM); MIC [17]: 64 µg/mL (≈ 193 µM); MIC [18]: > 128 µg/mL; MIC [19]: 2 µg/mL (≈ 6.04 µM); MIC [20]: 4 µg/mL (≈ 12.1 µM); MIC [21]: > 128 µg/mL |
| COc1cc(Cc2cnc(N)nc2N)cc(OC)c1OC [TRIMETHOPRIM] | > 256 µg/mL | > 256 µg/mL | > 256 µg/mL | > 256 µg/mL | 0.25 µg/mL (≈ 0.861 µM) | > 256 µg/mL | > 256 µg/mL | > 256 µg/mL | 0.5 µg/mL (≈ 1.72 µM) | > 256 µg/mL | > 256 µg/mL | – |
| CC(C)(O/N=C(\C(=O)N[C@@H]1C(=O)N2C(C(=O)[O-])=C(C[n+]3ccccc3)CS[C@H]12)c1csc(N)n1)C(=O)O [CEFTAZIDIME] | 128 µg/mL (≈ 234 µM) | 1 µg/mL (≈ 1.83 µM) | 16 µg/mL (≈ 29.3 µM) | 32 µg/mL (≈ 58.5 µM) | 0.125 µg/mL (≈ 0.229 µM) | 0.25 µg/mL (≈ 0.457 µM) | 1 µg/mL (≈ 1.83 µM) | 0.125 µg/mL (≈ 0.229 µM) | 0.5 µg/mL (≈ 0.915 µM) | 1 µg/mL (≈ 1.83 µM) | 2 µg/mL (≈ 3.66 µM) | – |
| CO/N=C(\C(=O)N[C@@H]1C(=O)N2C(C(=O)[O-])=C(C[n+]3cccc4c3CCCC4)CS[C@H]12)c1csc(N)n1 [CEFQUINOME] | 64 µg/mL (≈ 121 µM) | 64 µg/mL (≈ 121 µM) | 32 µg/mL (≈ 60.5 µM) | 64 µg/mL (≈ 121 µM) | 0.06 µg/mL (≈ 0.114 µM) | 0.06 µg/mL (≈ 0.114 µM) | 8 µg/mL (≈ 15.1 µM) | 0.06 µg/mL (≈ 0.114 µM) | 0.25 µg/mL (≈ 0.473 µM) | 0.25 µg/mL (≈ 0.473 µM) | 64 µg/mL (≈ 121 µM) | – |
| NCC[C@H](O)C(=O)N[C@@H]1C[C@H](N)[C@@H](O[C@H]2O[C@H](CN)[C@@H](O)[C@H](O)[C@H]2O)[C@H](O)[C@H]1O[C@H]1O[C@H](CO)[C@@H](O)[C@H](N)[C@H]1O [AMIKACIN] | > 128 µg/mL | > 128 µg/mL | > 128 µg/mL | > 256 µg/mL | 0.5 µg/mL (≈ 0.854 µM) | > 128 µg/mL | 0.5 µg/mL (≈ 0.854 µM) | 1 µg/mL (≈ 1.71 µM) | > 128 µg/mL | 0.25 µg/mL (≈ 0.427 µM) | 2 µg/mL (≈ 3.42 µM) | – |
| CCn1cc(C(=O)O)c(=O)c2ccc(C)nc21 [NALIDIXIC ACID] | > 128 µg/mL | 128 µg/mL (≈ 551 µM) | > 128 µg/mL | > 128 µg/mL | 4 µg/mL (≈ 17.2 µM) | 16 µg/mL (≈ 68.9 µM) | 16 µg/mL (≈ 68.9 µM) | 4 µg/mL (≈ 17.2 µM) | 64 µg/mL (≈ 276 µM) | 32 µg/mL (≈ 138 µM) | 64 µg/mL (≈ 276 µM) | – |
| CC1(C)S[C@@H]2[C@H](NC(=O)[C@H](N)c3ccccc3)C(=O)N2[C@H]1C(=O)O [AMPICILLIN] | > 128 µg/mL | > 128 µg/mL | > 128 µg/mL | > 256 µg/mL | – | > 128 µg/mL | > 128 µg/mL | > 128 µg/mL | 64 µg/mL (≈ 183 µM) | > 256 µg/mL | > 128 µg/mL | – |
| C[C@H]1COc2c(N3CCN(C)CC3)c(F)cc3c(=O)c(C(=O)O)cn1c23.C[C@H]1COc2c(N3CCN(C)CC3)c(F)cc3c(=O)c(C(=O)O)cn1c23.O [LEVOFLOXACIN] | – | – | – | – | – | – | – | – | – | – | – | MIC [22]: 16 µg/mL; MIC [23]: 0.25 µg/mL; MIC [24]: 0.25 µg/mL; MIC [20]: 2 µg/mL; MIC [25]: 16 µg/mL; MIC [26]: 2 µg/mL; MIC [21]: 128 µg/mL |
| Cc1cc(NS(=O)(=O)c2ccc(N)cc2)no1 [SULFAMETHOXAZOLE] | > 256 µg/mL | > 256 µg/mL | > 256 µg/mL | > 256 µg/mL | 16 µg/mL (≈ 63.2 µM) | > 256 µg/mL | > 256 µg/mL | 4 µg/mL (≈ 15.8 µM) | 128 µg/mL (≈ 505 µM) | > 256 µg/mL | > 256 µg/mL | – |
